Test results from ChEMBL document CHEMBL3860021, “Screening and Design of Inhibitor Scaffolds for the Antibiotic Resistance Oxacillinase-48 (OXA-48) through Surface Plasmon Resonance Screening” (J Med Chem, 2016).
The source made the active and inactive calls. No cut-off for these calls is given here.

Columns and labels:
[1] = target: Beta-lactamase OXA-48 (Klebsiella pneumoniae) (UniProt Q6XEC0); test: Binding affinity to native signal deficient and TEV cleavage site containing His-tagged Klebsiella pneumoniae OXA-48 expressed in Escherichia coli assessed as association rate constant by SPR assay
Procedure, shortened: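 SPR with tOXA-48 amine-coupled to a CM5 chip (~5000 RU, immobilised from 10 mM MES pH 5.5). Meropenem was injected as a 2-fold series, 62.5 nM-32 µM, at 30 µL/min, with 60 s contact and 240 s dissociation. Sensorgrams were double-referenced and fitted to a 1:1 kinetic model.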

[2] = target: T1, Beta-lactamase OXA-48 (Klebsiella pneumoniae, UniProt Q6XEC0); test: Binding affinity to native signal deficient and TEV cleavage site containing His-tagged Klebsiella pneumoniae OXA-48 expressed in Escherichia coli assessed as dissociation rate constant by SPR assay
Procedure, shortened: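 tOXA-48 (E. coli BL21 Star (DE3) pRARE, His tag removed by TEV, cation-exchange polished) amine-coupled to CM5 chip (~5000 RU, from 25 µg/mL in 10 mM MES pH 5.5). Fragments 2-fold series 118-900 µM (or 1.8-900 µM), double-referenced, steady-state fit. Meropenem 62.5 nM-32 µM, 1:1 kinetic fit.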

[3] = target: T1, Beta-lactamase OXA-48; test: Binding affinity to native signal deficient and TEV cleavage site containing His-tagged Klebsiella pneumoniae OXA-48 expressed in Escherichia coli assessed as dissociation constant by SPR assay
[4] = target: T1, Beta-lactamase OXA-48; test: Inhibition of native signal containing Klebsiella pneumoniae OXA-48 using nitrocefin substrate pre-incubated for 5 mins before substrate addition
[5] = Inhibition of beta-lactamase VIM-2 (unknown origin)
[6] = target: Beta-lactamase OXA-48 (Klebsiella pneumoniae) (UniProt Q6XEC0); test: Inhibition of native signal containing Klebsiella pneumoniae OXA-48 at 1.5 uM using nitrocefin substrate pre-incubated for 5 mins before substrate addition
Procedure, shortened: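 Avibactam dilution series (50 nM–20 µM) was preincubated about 5 min with 100 pM nOXA-48, then started with 25 µM nitrocefin. Buffer was phosphate pH 7.0 with 50 mM NaHCO3 and 0.2 mg/ml BSA, at 25 °C. Competition read-out from initial hydrolysis rates.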

[7] = substrate: CC1(C)S[C@@H]2[C@H](NC(=O)Cc3ccccc3)C(=O)N2[C@H]1C(=O)O; test: (§1) Activity of native signal containing Klebsiella pneumoniae OXA-48 by Michaelis-Menten kinetics assay
Procedure, shortened: (§2)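 Steady-state kinetics of nOXA-48 at 25 °C in 100 mM sodium phosphate pH 7.0, 50 mM NaHCO3, 0.2 mg/ml BSA. Substrates were ampicillin, benzylpenicillin, cefepime, CENTA, meropenem, imipenem and nitrocefin, each over its own concentration range, with 100 pM–140 nM enzyme. Reactions were enzyme-started and followed spectrophotometrically. Velocities came from the linear phase, fitted to Michaelis-Menten.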

[8] = substrate: CC1(C)S[C@@H]2[C@H](NC(=O)[C@H](N)c3ccccc3)C(=O)N2[C@H]1C(=O)O; test: as §1; procedure, shortened: as §2
[9] = substrate: CO/N=C(\C(=O)N[C@@H]1C(=O)N2C(C(=O)[O-])=C(C[N+]3(C)CCCC3)CS[C@H]12)c1csc(N)n1; test: as §1; procedure, shortened: as §2
[10] = substrate: C[C@@H](O)[C@H]1C(=O)N2C(C(=O)O)=C(SCCNC=N)C[C@H]12; test: as §1; procedure, shortened: as §2
[11] = substrate: C[C@@H](O)[C@H]1C(=O)N2C(C(=O)O)=C(S[C@@H]3CN[C@H](C(=O)N(C)C)C3)[C@H](C)[C@H]12; test: as §1; procedure, shortened: as §2
[12] = substrate: O=C(Cc1cccs1)N[C@@H]1C(=O)N2C(C(=O)O)=C(/C=C/c3ccc([N+](=O)[O-])cc3[N+](=O)[O-])CS[C@H]12; test: as §1; procedure, shortened: as §2
[13] = substrate: O=C(Cc1cccs1)N[C@@H]1C(=O)N2C(C(=O)O)=C(CSc3ccc([N+](=O)[O-])c(C(=O)O)c3)CS[C@H]12; test: as §1; procedure, shortened: as §2
[14] = substrate: CC1(C)S[C@@H]2[C@H](NC(=O)Cc3ccccc3)C(=O)N2[C@H]1C(=O)O; test: (§3) Activity of native signal containing Klebsiella pneumoniae OXA-48 assessed as ratio of Kcat to Km by Michaelis-Menten kinetics assay; procedure, shortened: as §2
[15] = substrate: CC1(C)S[C@@H]2[C@H](NC(=O)[C@H](N)c3ccccc3)C(=O)N2[C@H]1C(=O)O; test: as §3; procedure, shortened: as §2
[16] = substrate: CO/N=C(\C(=O)N[C@@H]1C(=O)N2C(C(=O)[O-])=C(C[N+]3(C)CCCC3)CS[C@H]12)c1csc(N)n1; test: as §3; procedure, shortened: as §2
[17] = substrate: C[C@@H](O)[C@H]1C(=O)N2C(C(=O)O)=C(SCCNC=N)C[C@H]12; test: as §3; procedure, shortened: as §2
[18] = substrate: C[C@@H](O)[C@H]1C(=O)N2C(C(=O)O)=C(S[C@@H]3CN[C@H](C(=O)N(C)C)C3)[C@H](C)[C@H]12; test: as §3; procedure, shortened: as §2
[19] = substrate: O=C(Cc1cccs1)N[C@@H]1C(=O)N2C(C(=O)O)=C(/C=C/c3ccc([N+](=O)[O-])cc3[N+](=O)[O-])CS[C@H]12; test: as §3; procedure, shortened: as §2
[20] = substrate: O=C(Cc1cccs1)N[C@@H]1C(=O)N2C(C(=O)O)=C(CSc3ccc([N+](=O)[O-])c(C(=O)O)c3)CS[C@H]12; test: as §3; procedure, shortened: as §2
[21] = substrate: O=C(Cc1cccs1)N[C@@H]1C(=O)N2C(C(=O)O)=C(/C=C/c3ccc([N+](=O)[O-])cc3[N+](=O)[O-])CS[C@H]12; test: Activity of native signal deficient and TEV cleavage site containing His-tagged Klebsiella pneumoniae OXA-48 expressed in Escherichia coli by Michaelis-Menten kinetics assay
Procedure, shortened: (§4)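 His-tag-removed tOXA-48 from E. coli BL21 Star (DE3) pRARE, purified by HisTrap, TEV cleavage and cation exchange. Hydrolysis of nitrocefin (10-300 µM) was read at 482 nm with 1 nM enzyme. Buffer was 100 mM phosphate pH 7.0, 50 mM NaHCO3, 0.2 mg/ml BSA at 25 °C. Enzyme-started; linear-phase rates were fitted to Michaelis-Menten.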

[22] = substrate: O=C(Cc1cccs1)N[C@@H]1C(=O)N2C(C(=O)O)=C(/C=C/c3ccc([N+](=O)[O-])cc3[N+](=O)[O-])CS[C@H]12; test: Activity of native signal deficient and TEV cleavage site containing His-tagged Klebsiella pneumoniae OXA-48 expressed in Escherichia coli assessed as ratio of Kcat to Km by Michaelis-Menten kinetics assay; procedure, shortened: as §4

Molecule: C[C@@H](O)[C@H]1C(=O)N2C(C(=O)O)=C(S[C@@H]3CN[C@H](C(=O)N(C)C)C3)[C@H](C)[C@H]12 [MEROPENEM]
- Ka [1]: 4 ×10⁴ /M/s
- koff [2]: 0.3463 s⁻¹
- Kd [3]: 0.85 µM

Molecule: O=C(O)c1cccc(-c2cccnc2)c1
- Kd [3]: 280 µM
- IC50 [4]: 240 µM

Molecule: O=C(O)CSc1ccnc2cc(Cl)ccc12
- IC50 [4]: 220 µM

Molecule: O=C(O)c1ccc2ccncc2c1
- Kd [3]: 1180 µM
- IC50 [4]: 2200 µM

Molecule: O=C(O)c1ccc(Oc2ccccc2)cc1
- Kd [3]: 660 µM
- IC50 [4]: 870 µM

Molecule: O=C(O)c1cccc(-c2nccs2)c1
- Kd [3]: 310 µM
- IC50 [4]: 250 µM

Molecule: O=C(O)c1cccc(-c2ccncc2)c1
- Kd [3]: 280 µM
- IC50 [4]: 250 µM

Molecule: O=C(O)c1cc(-c2ccncc2)cc(-c2ccncc2)c1
- Kd [3]: 50 µM
- IC50 [4]: 18 µM
- inhibition [5]: Active

Molecule: O=C(O)c1cccc(-c2ccccc2)c1
- Kd [3]: 370 µM
- IC50 [4]: 260 µM

Molecule: O=C(O)CCCc1c[nH]c2ccccc12
- Kd [3]: 430 µM
- IC50 [4]: 480 µM

Molecule: Nc1cccnc1-c1cccc(C(=O)O)c1
- Kd [3]: 330 µM
- IC50 [4]: 180 µM

Molecule: Cc1cc2ccc(C(=O)O)cc2cn1
- Kd [3]: 700 µM
- IC50 [4]: 1020 µM

Molecule: O=C(O)c1ccc2[nH]ccc2c1
- Kd [3]: 1380 µM
- IC50 [4]: 1390 µM

Molecule: NC(=O)[C@@H]1CC[C@@H]2CN1C(=O)N2OS(=O)(=O)O
- inhibition [6]: 50%

Molecule: O=C(O)c1cccc(C#Cc2ccccc2)c1
- IC50 [4]: 480 µM

Molecule: c1ccc(-c2ccncc2)cc1
- Kd [3]: > 1000 µM
- IC50 [4]: > 2000 µM

Molecule: O=C(O)c1ccccn1 [2-PICOLINIC ACID]
- Kd [3]: > 1000 µM
- IC50 [4]: > 2000 µM

Molecule: CC(=O)c1cccc(-c2ccncc2)c1
- Kd [3]: > 1000 µM
- IC50 [4]: > 2000 µM

B1: Beta-lactamase OXA-48 (Klebsiella pneumoniae), Q6XEC0 (protein)
chain: MRVLALSAVFLVASIIGMPAVAKEWQENKSWNAHFTEHKSQGVVVLWNENKQQGFTNNLKRANQAFLPASTFKIPNSLIALDLGVVKDEHQVFKWDGQTRDIATWNRDHNLITAMKYSVVPVYQEFARQIGEARMSKMLHAFDYGNEDISGNVDSFWLDGGIRISATEQISFLRKLYHNKLHVSERSQRIVKQAMLTEANGDYIIRAKTGYSTRIEPKIGWWVGWVELDDNVWFFAMNMDMPTSDGLGLRQAITKEVLKQEKIIP
- Km [7]: 700 µM
- kcat [7]: 8000 s⁻¹
- Km [8]: 150 µM
- kcat [8]: 560 s⁻¹
- Km [9]: 300 µM
- kcat [9]: 9 s⁻¹
- Km [10]: 7.9 µM
- kcat [10]: 4.5 s⁻¹
- Km [11]: 1 µM
- kcat [11]: 0.098 s⁻¹
- Km [12]: 90 µM
- kcat [12]: 1500 s⁻¹
- Km [13]: 24 µM
- kcat [13]: 0.66 s⁻¹
- kcat/Km [14]: 1.1 ×10⁷ /M/s
- kcat/Km [15]: 3.7 ×10⁶ /M/s
- kcat/Km [16]: 3 ×10⁴ /M/s
- kcat/Km [17]: 5.7 ×10⁵ /M/s
- kcat/Km [18]: 9.8 ×10⁴ /M/s
- kcat/Km [19]: 1.7 ×10⁷ /M/s
- kcat/Km [20]: 2.8 ×10⁴ /M/s
- Km [21]: 150 µM
- kcat [21]: 2300 s⁻¹
- kcat/Km [22]: 1.5 ×10⁷ /M/s
